The record followed here is ChEMBL document CHEMBL3352128, “Design, synthesis and biological evaluation of thienopyridinones as Chk1 inhibitors” (Bioorg Med Chem, 2014).

The source made the active and inactive calls. The calls are words filed in the database; no cut-off is given here.

For test [1], the target named is T1, Serine/threonine-protein kinase Chk1 (Homo sapiens, UniProt O14757).
T1 sequence (O14757 whole entry): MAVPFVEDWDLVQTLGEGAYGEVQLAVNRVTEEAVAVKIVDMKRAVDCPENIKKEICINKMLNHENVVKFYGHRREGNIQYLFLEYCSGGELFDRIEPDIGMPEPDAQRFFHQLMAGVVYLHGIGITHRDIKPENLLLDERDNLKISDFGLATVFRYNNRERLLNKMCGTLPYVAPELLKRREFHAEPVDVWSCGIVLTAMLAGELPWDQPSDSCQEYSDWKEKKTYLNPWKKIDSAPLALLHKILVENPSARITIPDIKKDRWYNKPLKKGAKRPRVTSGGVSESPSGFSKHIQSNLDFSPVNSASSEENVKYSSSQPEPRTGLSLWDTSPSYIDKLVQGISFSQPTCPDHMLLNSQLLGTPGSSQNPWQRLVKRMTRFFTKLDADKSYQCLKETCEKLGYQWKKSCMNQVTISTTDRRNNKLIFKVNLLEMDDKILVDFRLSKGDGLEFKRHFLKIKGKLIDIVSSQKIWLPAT
In words: Inhibition of Chk1 (unknown origin) by luminescent ADP-Glo assay. On the technique in general: ADP-Glo turns the ADP formed in a reaction into a luminescent signal.

Test [2] is filed under the species Homo sapiens. In words: Selectivity index, ratio of IC50 for PKC (unknown origin) to IC50 for Chk1 (unknown origin).
For test [3], the species on record is Homo sapiens. In words: Selectivity index, ratio of IC50 for Aurora A (unknown origin) to IC50 for Chk1 (unknown origin).
For test [4], the species on record is Homo sapiens. In words: Selectivity index, ratio of IC50 for CDK2/cyclinA (unknown origin) to IC50 for Chk1 (unknown origin).
The target in the next test is CDK2/Cyclin A2 (Homo sapiens, UniProt P24941). As to the kind of experiment: Inhibition of CDK2/cyclin A (unknown origin) by HTRF kinase assay. The test is classed as protein-complex assay. The method in brief: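 CDK2/cyclin A was purchased enzyme, tested with an HTRF kinase assay kit. Compounds were first screened at 1 µg/mL final, and those giving more than 40% inhibition were taken forward to IC50.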

The next test has as its target Protein kinase C (PKC). As to the kind of experiment: Inhibition of PKC (unknown origin) by Z'-LYTETM kinase assay. More on the design: species or system Homo sapiens.
For another test, the target named is T2, Aurora kinase A (Homo sapiens, UniProt O14965).
T2 sequence (O14965 whole entry): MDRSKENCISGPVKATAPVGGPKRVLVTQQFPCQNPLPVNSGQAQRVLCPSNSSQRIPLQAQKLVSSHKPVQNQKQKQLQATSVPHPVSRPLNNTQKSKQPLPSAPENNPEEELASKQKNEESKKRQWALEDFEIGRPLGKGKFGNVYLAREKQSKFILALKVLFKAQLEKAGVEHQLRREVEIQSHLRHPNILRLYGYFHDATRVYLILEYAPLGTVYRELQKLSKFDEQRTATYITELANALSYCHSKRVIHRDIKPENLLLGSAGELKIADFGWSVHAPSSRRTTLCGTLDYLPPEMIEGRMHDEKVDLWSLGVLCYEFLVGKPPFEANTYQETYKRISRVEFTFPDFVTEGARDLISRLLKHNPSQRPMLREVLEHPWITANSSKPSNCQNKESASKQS
In words: Inhibition of Aurora A (unknown origin) expressed in Escherichia coli by ZLYTETM assay. The method in brief: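 Z'-LYTE kinase assay. Aurora A was recombinant protein expressed in E. coli. Compounds were first tested at 1 µg/mL final. Those giving more than 40% inhibition were taken further, with IC50 reported.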

For test [5], the system named is RPMI8266. As to the kind of experiment: Potentiation of melphalan-induced cytotoxicity against human […] cells at 100 nM after 72 hrs by MTS assay. The test is classed as functional, cell-based. Summed up: (§1)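 RPMI 8226 myeloma cells were seeded at 5 × 10³ cells per well in 100 µL. They were treated with Chk1 inhibitor at 100 nM, with melphalan (1, 3 and 10 µM), or with both, for 72 h. MTS was then added at 0.5 mg/mL final for 2–4 h to read growth.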
For orientation: Formazan colour is commonly taken as a measure of viable cells.

The subject of test [6] is RPMI8266. As to the kind of experiment: Cytotoxicity against human […] cells at 100 nM after 72 hrs by MTS assay. The test is classed as functional, cell-based. Summed up: as §1

As usually defined, the IC50 is the concentration needed to halve the response being measured. Higher therefore signals lower potency. For the molecule `O=c1[nH]c2sccc2c(N[C@H]2CCCNC2)c1-c1nc2ccccc2[nH]1`, the half-inhibitory concentration (IC50) is 0.00522 µM in [1], 0.852 µM on CDK2/Cyclin A2, 0.52251 µM against Protein kinase C (PKC) and 0.495 µM against Aurora kinase A. For the same molecule, the Ratio IC50 in the test filed under Homo sapiens [2], in the test filed under Homo sapiens [3] and in the test listed under Homo sapiens [4] was above 20 each time.
Regarding `NC(=O)Nc1cc(-c2cccc(F)c2)sc1C(=O)N[C@H]1CCCNC1`, the outcome in the test on RPMI8266 [5] was Active. In addition, in the test with RPMI8266 [6], the outcome was inactive.
For the molecule `O=c1[nH]c2sc(Cl)cc2c(N[C@H]2CCCNC2)c1-c1nc2ccccc2[nH]1`, the IC50 in [1] came to 0.00353 µM.
`O=c1[nH]c2sccc2c(NC2CCCNC2)c1-c1nc2ccccc2[nH]1` (stereo not given): the IC50 was 0.0156 µM in test [1], 0.849 µM against CDK2/Cyclin A2, 0.69585 µM on Protein kinase C (PKC) and 0.791 µM against Aurora kinase A. For the same molecule, the Ratio IC50 in the test listed under Homo sapiens [2], in the test listed under Homo sapiens [3] and in the test filed under Homo sapiens [4] was above 20 throughout.
Consider `COc1ccc2[nH]c(-c3c(N[C@H]4CCCNC4)c4cc(Cl)sc4[nH]c3=O)nc2c1`, for which the IC50 in test [1] was found to be 0.00233 µM; against CDK2/Cyclin A2, 0.393 µM; at Protein kinase C (PKC) it was 0.20448 µM; against Aurora kinase A, 0.328 µM. For the same molecule, the Ratio IC50 in the test listed under Homo sapiens [2], in the test filed under Homo sapiens [3] and in the test listed under Homo sapiens [4] was above 20 each time. For the same molecule, the outcome with RPMI8266 [5] was Active. Further, in the test on RPMI8266 [6], the result was inactive.
Consider `O=c1[nH]c2sc(Br)cc2c(NC2CCNC2)c1-c1nc2ccccc2[nH]1` (stereo not given), for which the concentration for half-maximal inhibition (IC50) in test [1] amounted to 0.0153 µM.
Turning to `O=c1[nH]c2sc(Br)cc2c(NC2CCCNC2)c1-c1nc2ccccc2[nH]1` (stereo not given), the IC50 turned out to be 0.00483 µM in test [1], 0.246 µM on CDK2/Cyclin A2, 0.39271 µM against Protein kinase C (PKC) and 1.59 µM at Aurora kinase A. For the same molecule, the Ratio IC50 in the test listed under Homo sapiens [2], in the test listed under Homo sapiens [3] and in the test listed under Homo sapiens [4] was above 20 throughout.
`O=c1[nH]c2sccc2c(NCC2CCNCC2)c1-c1nc2ccccc2[nH]1` yielded a half-inhibitory concentration (IC50) in [1] of 0.116 µM.
Same read-out and setting: as for `O=c1[nH]c2sccc2c(N2CCC(CO)CC2)c1-c1nc2ccccc2[nH]1`, the figure is above 10 µM; as for `CN(C)CCNc1c(-c2nc3ccccc3[nH]2)c(=O)[nH]c2sccc12`, 0.178 µM.
As for `O=c1[nH]c2sccc2c(NC2CCNC2)c1-c1nc2ccccc2[nH]1` (stereo not given), in [1], inhibition was half-maximal at 0.0475 µM (IC50).
Still for that read-out and setting: as for `Cc1cc2c(NC3CCNC3)c(-c3nc4ccccc4[nH]3)c(=O)[nH]c2s1` (stereo not given), the figure is 0.0232 µM.
As to `COc1ccc2[nH]c(-c3c(NC4CN5CCC4CC5)c4cc(Cl)sc4[nH]c3=O)nc2c1` (stereo not given), the IC50 in test [1] is 0.00536 µM; against CDK2/Cyclin A2, 4.3 µM; against Protein kinase C (PKC) it was 8.18603 µM; on Aurora kinase A, 1.4 µM. Besides, the Ratio IC50 in the test listed under Homo sapiens [2] is 100; in the test listed under Homo sapiens [3], above 20; in the test listed under Homo sapiens [4] it was 100.
`COC(=O)CCNc1c(-c2nc3ccccc3[nH]2)c(=O)[nH]c2sccc12`: in test [1], the IC50 is above 10 µM.
Regarding `O=c1[nH]c2sccc2c(N2CCOCC2)c1-c1nc2ccccc2[nH]1`, the IC50 in test [1] is above 10 µM.
Still for that read-out and setting: as for `O=c1[nH]c2ccsc2c(NC2CCNC2)c1-c1nc2ccccc2[nH]1` (stereo not given), the figure is 0.0247 µM.
For `O=c1[nH]c2sc(Cl)cc2c(NC2CN3CCC2CC3)c1-c1nc2ccccc2[nH]1` (stereo not given), the IC50 in test [1] is 0.00623 µM; at CDK2/Cyclin A2 it was 3.19 µM; on Protein kinase C (PKC), 2.01888 µM; on Aurora kinase A, above 10 µM. Further, the figures for the Ratio IC50 in the test listed under Homo sapiens [2], in the test filed under Homo sapiens [3] and in the test listed under Homo sapiens [4] were 100, above 20 and 100, respectively. Further, in the test with RPMI8266 [5], the outcome was Active. Further, in the test on RPMI8266 [6], the result was inactive.
`O=c1[nH]c2sccc2c(N2CCCCC2)c1-c1nc2ccccc2[nH]1`: the concentration for half-maximal inhibition (IC50) in [1] was above 10 µM.
The same measure, in the same setting: then `O=c1[nH]c2sccc2c(NC2CCNCC2)c1-c1nc2ccccc2[nH]1`, with 0.00994 µM; and `O=c1[nH]c2sccc2c(NC2CCCCC2)c1-c1nc2ccccc2[nH]1`, with above 10 µM.
For `O=c1[nH]c2sccc2c(NC2CN3CCC2CC3)c1-c1nc2ccccc2[nH]1` (stereo not given), the half-inhibitory concentration (IC50) was 0.014 µM in [1], 1.63 µM at CDK2/Cyclin A2, 1.00181 µM against Protein kinase C (PKC) and above 10 µM at Aurora kinase A. The Ratio IC50 is 100 in the test filed under Homo sapiens [2], above 20 in the test listed under Homo sapiens [3] and 100 in the test filed under Homo sapiens [4].
In turn, `CNCCNc1c(-c2nc3ccccc3[nH]2)c(=O)[nH]c2sccc12` registered a concentration for half-maximal inhibition (IC50) in test [1] above 10 µM.
`O=c1[nH]c2sccc2c(NCCO)c1-c1nc2ccccc2[nH]1` came in with a concentration for half-maximal inhibition (IC50) in [1] above 10 µM.
On to `O=c1[nH]c2ccsc2c(NC2CCCNC2)c1-c1nc2ccccc2[nH]1` (stereo not given), for which the half-inhibitory concentration (IC50) in test [1] was 0.00754 µM; against CDK2/Cyclin A2, 0.256 µM; against Protein kinase C (PKC), 0.81406 µM; against Aurora kinase A it was 0.202 µM. The Ratio IC50 in the test listed under Homo sapiens [2], in the test filed under Homo sapiens [3] and in the test filed under Homo sapiens [4] was above 20 in each case.
`O=c1[nH]c2sc(Cl)cc2c(NC2CCNC2)c1-c1nc2ccccc2[nH]1` (stereo not given) returned a half-inhibitory concentration (IC50) in [1] of 0.041 µM.
The same measure, in the same setting: as for `NCCNc1c(-c2nc3ccccc3[nH]2)c(=O)[nH]c2sccc12`, the figure is above 10 µM.
Turning to `O=c1[nH]c2sc(Cl)cc2c(NC2CCCNC2)c1-c1nc2ccccc2[nH]1` (stereo not given), the IC50 in test [1] was determined as 0.00405 µM; against CDK2/Cyclin A2 it was 0.334 µM; against Protein kinase C (PKC), 0.16889 µM; at Aurora kinase A, 1.05 µM. The Ratio IC50 in the test filed under Homo sapiens [2], in the test filed under Homo sapiens [3] and in the test listed under Homo sapiens [4] was above 20 each time. Besides, the result in the test with RPMI8266 [5] was Active. The result with RPMI8266 [6] was inactive.
For `Cc1cc2c(NC3CCCNC3)c(-c3nc4ccccc4[nH]3)c(=O)[nH]c2s1` (stereo not given), inhibition in test [1] was half-maximal at 0.00984 µM (IC50).
Still for that read-out and setting: then `O=c1[nH]c2sccc2c(NCCN2CCOCC2)c1-c1nc2ccccc2[nH]1`, with above 10 µM.
